# Data from publication PMC2585982 (Toxicology and applied pharmacology, 2008).
# pEC50: −log10 of the molar value. Several values for one entry are separate records, joined by “and”; a condition that tells them apart may be missing. Equal values may be shown once. Read-outs that look alike come from different tables or passages of the source.
# Experiments:
# GSTp mRNA = assay: Northern blot of liver RNA, GSTp mRNA in CAR; type: in vivo, mice; details: isopimpinellin 150 mg/kg p.o. 24 h; TC 3 mg/kg i.p. 6 h
# NQO = assay: Liver cytosolic NQO activity; type: in vivo, mice; details: female SENCAR mice, 35, 70, 150 mg/kg p.o. 4 days, vs corn oil
# P450s 1A1/2 = assay: Liver microsomal P450 1A activity; type: in vivo, mice; details: mouse, in vivo
# [1] = molecular target: mCAR-LBD fused to the Gal4 DNA binding domain (Mus musculus, UniProt O35627); assay: CAR transfection assay, Gal4-mCAR LBD fusion reporter in HepG2 cells; type: cell-based, murine; details: HepG2, 4 μM androstanol; 250 nM TC or 0.1–100 μM isopimpinellin, 24 h
# Chain of mCAR-LBD fused to the Gal4 DNA binding domain (O35627 119-358 limits assumed): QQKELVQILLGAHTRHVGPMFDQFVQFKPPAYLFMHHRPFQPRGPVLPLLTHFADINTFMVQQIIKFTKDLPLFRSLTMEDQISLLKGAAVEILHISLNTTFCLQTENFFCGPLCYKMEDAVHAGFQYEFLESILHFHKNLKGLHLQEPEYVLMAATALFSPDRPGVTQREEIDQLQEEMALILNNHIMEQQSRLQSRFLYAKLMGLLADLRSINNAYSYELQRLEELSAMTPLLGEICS
# GSTa1 mRNA = assay: Northern blot of liver RNA, GSTa1 mRNA in CAR; type: in vivo, mice; details: isopimpinellin 150 mg/kg p.o. 24 h; TC 3 mg/kg i.p. 6 h
# P450 3A11 [2] = assay: Liver microsomal P450 3A activity; type: in vivo, mice; details: mouse, in vivo
# PXR LBD and SRC-1 RID = PXR LBD and SRC-1 RID (Mus musculus, UniProt O54915); assay: Mammalian two-hybrid assay, Gal-SRC-1 RID + VP-L-PXR in CV-1 cells; type: cell-based; details: isopimpinellin 50 μM; PCN 10 μM; Figure 7A
# Chain of PXR LBD and SRC-1 RID (Q15788 570-780 partner limits assumed, one chain of several): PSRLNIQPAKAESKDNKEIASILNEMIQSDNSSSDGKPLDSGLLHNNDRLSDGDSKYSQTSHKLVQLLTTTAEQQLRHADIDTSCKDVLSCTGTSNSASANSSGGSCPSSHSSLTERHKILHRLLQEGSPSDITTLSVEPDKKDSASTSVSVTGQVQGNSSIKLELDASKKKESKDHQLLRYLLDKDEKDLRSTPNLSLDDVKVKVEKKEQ
# Summary of the method: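 Mammalian two-hybrid in CV-1 cells co-transfected with Gal-SRC-1 RID and/or VP-L-PXR, plus MH100-tk-luc reporter and CMX-β-gal. Cells were exposed to compound or solvent control in medium for 18–24 h. Interaction was taken as luciferase activity normalised to β-gal activity; mean ± SD.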
# P450s 2B9/10 [3] = assay: Liver microsomal P450 2B activity; type: in vivo, mice; details: mouse, in vivo
# PXR = molecular target: T1, PXR (Mus musculus, UniProt O54915); assay: GAL-PXR reporter assay; type: cell-based
# T1 sequence (O54915 143-430 limits assumed): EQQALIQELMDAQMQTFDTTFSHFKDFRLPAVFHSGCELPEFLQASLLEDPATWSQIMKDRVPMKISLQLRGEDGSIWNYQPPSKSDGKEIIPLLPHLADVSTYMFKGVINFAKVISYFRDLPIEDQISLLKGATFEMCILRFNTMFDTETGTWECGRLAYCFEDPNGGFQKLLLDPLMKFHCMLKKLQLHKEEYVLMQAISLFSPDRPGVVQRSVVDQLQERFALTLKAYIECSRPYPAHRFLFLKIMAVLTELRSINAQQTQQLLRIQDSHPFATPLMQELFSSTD
# P450s 2B9/10 [4] = details: mice treated 3 consecutive days; ref Kleiner et al., 2001; cited from earlier work
# Cyp2b10 mRNA = assay: Northern blot of liver RNA, Cyp2b10 mRNA in CAR; details: isopimpinellin 150 mg/kg p.o. 24 h, TC 3 mg/kg i.p. 6 h
# P450 2B10 = details: mouse, in vivo
# SXR and SRC-1 RID = SXR and SRC-1 RID (Homo sapiens, UniProt O75469); assay: Mammalian two-hybrid assay, Gal-SRC-1 RID + VP-L-SXR in CV-1 cells; type: cell-based; details: isopimpinellin 50 μM, RIF 10 μM
# Chain of SXR and SRC-1 RID (Q15788 570-780 partner limits assumed, one chain of several): as the sequence (Q15788 570-780 partner limits assumed, one chain of several) above
# SXR [5] = molecular target: SXR (Homo sapiens, UniProt O75469); assay: SXR-DR3 reporter assay; type: cell-based
# Target sequence in this assay (O75469 whole entry): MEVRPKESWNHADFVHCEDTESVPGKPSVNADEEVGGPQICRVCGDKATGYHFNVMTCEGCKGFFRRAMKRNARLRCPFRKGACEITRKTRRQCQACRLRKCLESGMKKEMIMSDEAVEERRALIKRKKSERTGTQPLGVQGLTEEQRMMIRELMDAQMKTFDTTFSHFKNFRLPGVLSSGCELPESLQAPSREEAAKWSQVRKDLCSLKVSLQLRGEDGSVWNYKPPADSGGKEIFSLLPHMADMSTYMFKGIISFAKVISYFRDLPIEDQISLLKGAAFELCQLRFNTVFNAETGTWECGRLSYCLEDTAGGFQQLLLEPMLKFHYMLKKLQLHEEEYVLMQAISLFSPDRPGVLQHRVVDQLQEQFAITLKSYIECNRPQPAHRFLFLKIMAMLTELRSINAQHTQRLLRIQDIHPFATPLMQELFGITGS
# Target sequence in this assay (P19793 whole entry partner): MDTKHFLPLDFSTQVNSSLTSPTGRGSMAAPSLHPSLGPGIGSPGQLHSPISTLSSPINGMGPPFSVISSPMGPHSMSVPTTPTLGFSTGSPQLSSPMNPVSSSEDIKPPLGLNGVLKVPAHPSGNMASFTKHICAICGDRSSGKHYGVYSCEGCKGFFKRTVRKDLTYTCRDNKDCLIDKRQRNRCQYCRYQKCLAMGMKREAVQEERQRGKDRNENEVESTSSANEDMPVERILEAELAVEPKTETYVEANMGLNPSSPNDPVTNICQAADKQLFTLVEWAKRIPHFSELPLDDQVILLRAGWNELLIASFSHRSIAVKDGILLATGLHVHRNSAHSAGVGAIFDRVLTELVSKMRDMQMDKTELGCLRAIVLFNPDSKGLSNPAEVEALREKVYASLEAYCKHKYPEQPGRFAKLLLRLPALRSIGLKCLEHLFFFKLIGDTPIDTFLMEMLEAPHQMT
# GSTα = assay: Western blot of liver cytosol, GSTα protein expression; type: in vivo; details: SENCAR mice, 35, 70, 150 mg/kg p.o., particularly at the highest doses
# Cyp3a11 mRNA = assay: Northern blot of liver RNA, Cyp3a11 mRNA in CAR; details: isopimpinellin 150 mg/kg p.o. 24 h, TC 3 mg/kg i.p. 6 h
# [6] = tested on: GST (cumene hydroperoxide); assay: Liver GST activity, cumene hydroperoxide as substrate, after oral dosing of mice; type: in vivo; details: female SENCAR mice, even at the highest doses, data not shown
# P450 3A11 [7] = details: mouse, in vivo, po, 100 mg/kg
# GSTπ = assay: Western blot of liver cytosol, GSTπ protein expression; type: in vivo; details: SENCAR mice, 35, 70, 150 mg/kg p.o.
# P450 = assay: Liver microsomal P450 content after oral dosing of mice; type: in vivo; details: C57BL/6 mice, 100 mg/kg p.o. 3 days, vs corn oil
# GSTμ = assay: Western blot of liver cytosol, GSTμ protein expression; type: in vivo, mice; details: SENCAR mice, 35, 70, 150 mg/kg p.o.
# SXR [8] = molecular target: T2, SXR (Homo sapiens, UniProt O75469); assay: GAL-SXR reporter assay; type: cell-based
# T2 sequence (O75469 146-433 limits assumed): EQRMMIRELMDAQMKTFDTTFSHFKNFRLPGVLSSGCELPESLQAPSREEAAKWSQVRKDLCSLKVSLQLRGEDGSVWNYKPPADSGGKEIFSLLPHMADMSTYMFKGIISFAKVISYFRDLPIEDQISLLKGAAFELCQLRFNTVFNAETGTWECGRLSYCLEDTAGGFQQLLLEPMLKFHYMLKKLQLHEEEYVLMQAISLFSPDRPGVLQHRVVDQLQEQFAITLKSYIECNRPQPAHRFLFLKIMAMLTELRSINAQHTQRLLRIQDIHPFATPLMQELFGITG
# P450 1A1/1A2 = details: mouse, in vivo
compound,measurement,setting,value
"COc1c2ccoc2c(OC)c2oc(=O)ccc12 [isopimpinellin, 5,8-dimethoxypsoralen]","Increase in hepatic GSTp mRNA, CAR(−/−) mice",GSTp mRNA,≥ 5 fold
same,"Increase in hepatic GSTp mRNA, female CAR(+/+) mice",GSTp mRNA,~ 8 fold
same,"Liver cytosolic NQO activity, dose-response study",NQO,increased at all doses
same,"P450 1 activity, liver microsomes, dose-response study",P450s 1A1/2,significant increases
same,Effect on the inhibitory effect of androstanol on Gal4 reporter expression (mCAR-LBD),[1],counteracted
same,"Increase in hepatic GSTa1 mRNA, female CAR(−/−) mice",GSTa1 mRNA,~ 3 fold
same,"Increase in hepatic GSTa1 mRNA, male CAR(−/−) mice",GSTa1 mRNA,~ 8 fold
same,"Increase in hepatic GSTa1 mRNA, male and female CAR(+/+) mice",GSTa1 mRNA,10–11 fold
same,"P450 3A activity, liver microsomes, dose-response study",P450 3A11 [2],increased
same,"Increase in P450 3A activity (testosterone), liver microsomes","P450 3A11 [2]; po, 100 mg/kg",3–4 fold
same,Induced interaction of PXR LBD and SRC-1 RID compared to the control,PXR LBD and SRC-1 RID,over 4 fold
same,"Increase in P450 2B9/10 enzyme activity, dose-response study",P450s 2B9/10 [3],300 fold
same,"P450 2B activity, liver microsomes, dose-response study",P450s 2B9/10 [3],significant increases
same,"Increase in P450 2B activity (pentoxyresorufin), liver microsomes","P450s 2B9/10 [3]; po, 100 mg/kg",~ 5 fold
same,pEC50,PXR,~4.77
same,"Max (concentration to reach maximal effect), GAL-PXR","PXR; CV-1 cells, 18–24 h","100,000 nM"
same,pEC50,"PXR; ED50, GAL-PXR activation, CV-1 cells, 18–24 h, luciferase normalized by β-gal",4.74 and 4.75
same,"Concentration to reach maximal effect, times higher than PCN",PXR; GAL-PXR reporter system,30 times
same,Hepatic P450 2B9/10 activity at 1 h after the final dose,P450s 2B9/10 [4],no elevation
same,Increase in hepatic P450 2B9/10 activity at 24 h after the final dose,P450s 2B9/10 [4],100 fold
same,"Induction of hepatic Cyp2b10 mRNA, CAR(−/−) mice",Cyp2b10 mRNA,attenuated
same,"Induction of hepatic Cyp2b10 mRNA, CAR(+/+) mice",Cyp2b10 mRNA; male and female,~ 4 fold
same,"Increase in P450 2B9/10 protein expression (optical density), dose-response study",P450 2B10,2–3 fold
same,"P450 2B10 protein levels, dose-response study",P450 2B10,significantly elevated
same,P450 2B10 protein expression (western blot densitometry),"P450 2B10; po, 100 mg/kg",increased
same,Induced interaction of receptor LBD and SRC-1 (Figure 7B),SXR and SRC-1 RID,~ 2 fold
same,pEC50,SXR [5],4.40
same,"Max (concentration to reach maximal effect), SXR-DR3","SXR [5]; CV-1 cells, full length SXR","100,000 nM"
same,"Hepatic expression of GST α protein, dose-response study",GSTα,greatly increased
same,"Induction of hepatic Cyp3a11 mRNA, CAR(−/−) mice",Cyp3a11 mRNA,still observed
same,"Induction of hepatic Cyp3a11 mRNA, CAR(+/+) mice",Cyp3a11 mRNA; male and female,~ 4 fold
same,GST activity using cumene hydroperoxide as a substrate,[6],no differences
same,P450 3A11 protein expression (western blot densitometry),P450 3A11 [7],increased
same,"Hepatic expression of GST π protein, dose-response study",GSTπ,modest increase
same,"P450 content, liver microsomes",P450,increased
same,"Hepatic expression of GST μ protein, dose-response study",GSTμ,no increase
same,pEC50,SXR [8],~4.46
same,"Max (concentration to reach maximal effect), GAL-SXR","SXR [8]; CV-1 cells, 18–24 h","100,000 nM"
same,pEC50,"SXR [8]; ED50, GAL-SXR activation, CV-1 cells, 18–24 h, luciferase normalized by β-gal",4.45
same,"Concentration to reach maximal effect, times higher than RIF",SXR [8]; GAL-SXR reporter system,10 times
same,"P450 1A1/1A2 protein levels, dose-response study",P450 1A1/1A2,elevated
same,P450 1A1/1A2 protein expression (western blot densitometry),"P450 1A1/1A2; po, 100 mg/kg",increased
